In ChEMBL document CHEMBL4028872, “Structure-Activity Relationship, Pharmacological Characterization, and Molecular Modeling of Noncompetitive Inhibitors of the Betaine/γ-Aminobutyric Acid Transporter 1 (BGT1)” (J Med Chem, 2017):
pIC50: −log10 of the molar value. Active and inactive are the calls of the source. No cut-off for these calls is given here.

Assays:
[1] = molecular target: Sodium- and chloride-dependent betaine transporter (Homo sapiens, UniProt P48065, S345A); experiment: Inhibition of human BGT1 S345A mutant expressed in tsA201 cells assessed as reduction in [3H]GABA uptake after 3 mins by scintillation counting method; assay type: cell-based
Chain of Sodium- and chloride-dependent betaine transporter (Homo sapiens, UniProt P48065, S345A) (P48065 whole entry S345A): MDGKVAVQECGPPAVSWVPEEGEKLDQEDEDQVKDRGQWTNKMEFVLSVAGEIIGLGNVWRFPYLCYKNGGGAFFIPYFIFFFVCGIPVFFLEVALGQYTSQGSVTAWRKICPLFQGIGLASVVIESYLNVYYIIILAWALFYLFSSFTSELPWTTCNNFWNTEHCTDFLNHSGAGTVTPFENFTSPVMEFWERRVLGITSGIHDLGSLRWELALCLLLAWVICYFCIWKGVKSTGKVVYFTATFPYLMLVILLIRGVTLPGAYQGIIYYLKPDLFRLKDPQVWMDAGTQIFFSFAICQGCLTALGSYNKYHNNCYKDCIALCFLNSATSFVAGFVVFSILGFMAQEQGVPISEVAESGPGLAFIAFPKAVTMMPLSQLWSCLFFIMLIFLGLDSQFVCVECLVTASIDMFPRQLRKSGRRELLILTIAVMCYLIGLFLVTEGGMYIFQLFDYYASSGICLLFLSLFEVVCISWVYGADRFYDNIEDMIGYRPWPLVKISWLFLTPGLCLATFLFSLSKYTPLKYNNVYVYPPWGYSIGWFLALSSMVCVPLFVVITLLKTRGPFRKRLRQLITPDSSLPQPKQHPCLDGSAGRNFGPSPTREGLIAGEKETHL
How it was run: (§1)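 Site-directed mutant transporters transiently transfected (PolyFect) into tsA201 cells, plated and used about 24 h later. Cells were washed with HBSS containing 20 mM HEPES, 1 mM CaCl2 and 1 mM MgCl2, pH 7.4. IC50 was taken from variable-slope sigmoidal fits. Triplicates, at least three independent experiments.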

[2] = molecular target: Histamine H1 receptor (Homo sapiens) (UniProt P35367); experiment: Displacement of [3H]pyrilamine from human histamine H1 receptor expressed in HEK cell membranes at 10 uM after 90 mins by scintillation counting method
Chain of Histamine H1 receptor (Homo sapiens) (P35367 whole entry): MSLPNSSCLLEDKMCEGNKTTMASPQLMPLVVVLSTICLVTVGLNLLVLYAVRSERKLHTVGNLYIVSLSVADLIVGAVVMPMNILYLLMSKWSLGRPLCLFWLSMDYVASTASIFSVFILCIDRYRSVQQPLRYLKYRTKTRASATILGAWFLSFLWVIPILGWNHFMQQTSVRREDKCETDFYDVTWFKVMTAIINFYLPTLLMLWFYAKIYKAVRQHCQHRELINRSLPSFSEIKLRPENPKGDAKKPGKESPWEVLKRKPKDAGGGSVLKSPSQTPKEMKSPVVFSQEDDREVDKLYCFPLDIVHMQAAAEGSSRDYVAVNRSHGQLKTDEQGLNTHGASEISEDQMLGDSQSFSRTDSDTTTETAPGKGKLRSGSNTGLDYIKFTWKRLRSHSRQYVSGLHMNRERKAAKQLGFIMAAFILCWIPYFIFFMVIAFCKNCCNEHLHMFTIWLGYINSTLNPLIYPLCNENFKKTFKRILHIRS

[3] = molecular target: Sodium- and chloride-dependent betaine transporter (Homo sapiens, UniProt P48065, H312N); experiment: Inhibition of human BGT1 H312N mutant expressed in tsA201 cells assessed as reduction in [3H]GABA uptake after 3 mins by scintillation counting method; assay type: cell-based; how it was run: as §1
Chain of Sodium- and chloride-dependent betaine transporter (Homo sapiens, UniProt P48065, H312N) (P48065 whole entry H312N): as the sequence (P48065 whole entry S345A) above, with H312N, A345S counted along it

[4] = molecular target: Sodium- and chloride-dependent betaine transporter (Homo sapiens, UniProt P48065, I340V); experiment: Inhibition of human BGT1 I340V mutant expressed in tsA201 cells assessed as reduction in [3H]GABA uptake after 3 mins by scintillation counting method; assay type: cell-based; how it was run: as §1
Chain of Sodium- and chloride-dependent betaine transporter (Homo sapiens, UniProt P48065, I340V) (P48065 whole entry I340V): as the sequence (P48065 whole entry S345A) above, with I340V, A345S counted along it

[5] = molecular target: Sodium- and chloride-dependent betaine transporter (Homo sapiens, UniProt P48065, F324C); experiment: Inhibition of human BGT1 F324C mutant expressed in tsA201 cells assessed as reduction in [3H]GABA uptake after 3 mins by scintillation counting method; assay type: cell-based; how it was run: as §1
Chain of Sodium- and chloride-dependent betaine transporter (Homo sapiens, UniProt P48065, F324C) (P48065 whole entry F324C): as the sequence (P48065 whole entry S345A) above, with F324C, A345S counted along it

[6] = molecular target: Sodium- and chloride-dependent betaine transporter (Homo sapiens, UniProt P48065, K310N); experiment: Inhibition of human BGT1 K310N mutant expressed in tsA201 cells assessed as reduction in [3H]GABA uptake after 3 mins by scintillation counting method; assay type: cell-based; how it was run: as §1
Chain of Sodium- and chloride-dependent betaine transporter (Homo sapiens, UniProt P48065, K310N) (P48065 whole entry K310N): as the sequence (P48065 whole entry S345A) above, with K310N, A345S counted along it

[7] = molecular target: Alpha-2C adrenergic receptor (Homo sapiens) (UniProt P18825); experiment: Displacement of [3H]rauwolscine from human alpha-2C adrenergic receptor expressed in MDCK cell membranes at 10 uM after 90 mins by scintillation counting method
Chain of Alpha-2C adrenergic receptor (Homo sapiens) (P18825 whole entry): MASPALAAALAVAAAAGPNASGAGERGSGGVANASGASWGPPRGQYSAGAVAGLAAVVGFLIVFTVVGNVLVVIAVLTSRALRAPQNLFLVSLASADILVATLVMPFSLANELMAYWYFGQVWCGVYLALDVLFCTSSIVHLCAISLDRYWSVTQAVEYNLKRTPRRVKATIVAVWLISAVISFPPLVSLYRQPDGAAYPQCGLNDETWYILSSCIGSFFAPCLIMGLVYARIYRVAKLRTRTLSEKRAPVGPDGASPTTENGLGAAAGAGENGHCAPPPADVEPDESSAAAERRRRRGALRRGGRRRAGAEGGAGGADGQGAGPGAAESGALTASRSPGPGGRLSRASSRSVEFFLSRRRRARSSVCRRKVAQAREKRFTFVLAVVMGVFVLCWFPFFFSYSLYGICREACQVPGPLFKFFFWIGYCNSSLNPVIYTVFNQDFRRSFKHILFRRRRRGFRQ

[8] = molecular target: 5-hydroxytryptamine receptor 1D (Homo sapiens) (UniProt P28221); experiment: Displacement of [3H]GR125743 from human 5-HT1D receptor expressed in HEKT cell membranes at 10 uM after 90 mins by scintillation counting method
Chain of 5-hydroxytryptamine receptor 1D (Homo sapiens) (P28221 whole entry): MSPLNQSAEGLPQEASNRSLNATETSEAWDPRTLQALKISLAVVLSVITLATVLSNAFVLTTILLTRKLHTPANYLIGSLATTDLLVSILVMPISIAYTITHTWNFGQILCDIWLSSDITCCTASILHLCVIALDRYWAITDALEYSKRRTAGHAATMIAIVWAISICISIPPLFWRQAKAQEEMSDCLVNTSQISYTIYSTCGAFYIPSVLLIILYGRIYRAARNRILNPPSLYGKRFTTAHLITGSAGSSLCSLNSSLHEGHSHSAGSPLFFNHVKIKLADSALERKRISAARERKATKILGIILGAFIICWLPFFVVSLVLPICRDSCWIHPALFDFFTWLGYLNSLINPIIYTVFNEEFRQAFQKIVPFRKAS

[9] = molecular target: Sodium- and chloride-dependent betaine transporter (Homo sapiens, UniProt P48065, Q346Y); experiment: Inhibition of human BGT1 Q346Y mutant expressed in tsA201 cells assessed as reduction in [3H]GABA uptake after 3 mins by scintillation counting method; assay type: cell-based; how it was run: as §1
Chain of Sodium- and chloride-dependent betaine transporter (Homo sapiens, UniProt P48065, Q346Y) (P48065 whole entry Q346Y): as the sequence (P48065 whole entry S345A) above, with A345S, Q346Y counted along it

- pIC50 [1]: 4.68
- inhibition [2]: Active
- pIC50 [3]: 5.10
- pIC50 ([4]; read-out: IC50): 5.10
- IC50 ([4]; read-out: pIC50 (converted)): 5.89 µM
- pIC50 [5]: 5.22
- pIC50 [6]: 5.00
- inhibition [7]: Active
- inhibition [8]: Active
- pIC50 [9]: 4.85
Structure (SMILES): O=C(NC1CCN(Cc2ccccc2)CC1)c1ccc(Cl)cc1Cl
